Laboratory results published in ChEMBL document CHEMBL1287747, “Highly active antimycobacterial derivatives of benzoxazine” (2010).
In brackets after ≈: the same amount, converted by molar mass.

Columns and labels:
Assay type in all cases: functional
[1] = test system: Mycobacterium tuberculosis; test: Antimycobacterial activity against Mycobacterium tuberculosis CNCTC My 331/88 after 14 days by microdilution method; details: CNCTC My 331/88, 336 h
Procedure, shortened: (§1)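 Strains from the Czech National Collection of Type Cultures, tested by dilution micromethod in Šula semisynthetic medium. Incubated at 37 °C and read at 14 and 21 days. MIC is the lowest concentration inhibiting growth.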

[2] = test system: Mycobacterium tuberculosis; test: Antimycobacterial activity against Mycobacterium tuberculosis CNCTC My 331/88 after 21 days by microdilution method; details: CNCTC My 331/88, 504 h; procedure, shortened: as §1
Mycobacterium avium [3] = test: Antimycobacterial activity against Mycobacterium avium CNCTC My 330/88 after 14 days by microdilution method; details: CNCTC My 330/88, 336 h; procedure, shortened: as §1
Mycobacterium avium [4] = test: Antimycobacterial activity against Mycobacterium avium CNCTC My 330/88 after 21 days by microdilution method; details: CNCTC My 330/88, 504 h; procedure, shortened: as §1
Mycobacterium kansasii [5] = test: Antimycobacterial activity against Mycobacterium kansasii CNCTC My 235/80 after 14 days by microdilution method; details: CNCTC My 235/80, 336 h; procedure, shortened: as §1
Mycobacterium kansasii [6] = test: Antimycobacterial activity against Mycobacterium kansasii CNCTC My 235/80 after 21 days by microdilution method; details: CNCTC My 235/80, 504 h; procedure, shortened: as §1
Mycobacterium kansasii [7] = test: Antimycobacterial activity against Mycobacterium kansasii 6509/96 after 14 days by microdilution method; details: 6509/96, 336 h
Procedure, shortened: (§2)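 Clinical isolate that, unlike the standard strain, is not isoniazid-resistant. Tested by dilution micromethod in Šula semisynthetic medium, with compounds added in DMSO at final 1000 down to 0.25 µmol/L in twofold steps. Löwenstein-Jensen plate used as inoculum sterility and growth control. Incubated at 37 °C and read at 14 and 21 days. MIC is the lowest concentration inhibiting growth.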

Mycobacterium kansasii [8] = test: Antimycobacterial activity against Mycobacterium kansasii 6509/96 after 21 days by microdilution method; details: 6509/96, 504 h; procedure, shortened: as §2

Structure (SMILES) | MIC [1] [µM] | MIC [2] [µM] | MIC (Mycobacterium avium [3]) [µM] | MIC (Mycobacterium avium [4]) [µM] | MIC (Mycobacterium kansasii [5]) [µM] | MIC (Mycobacterium kansasii [6]) [µM] | MIC (Mycobacterium kansasii [7]) [µM] | MIC (Mycobacterium kansasii [8]) [µM]
CCc1ccc(-n2c(=O)oc3ccc(Br)cc3c2=S)cc1 | 0.5 (≈ 0.181 µg/mL) | 0.5 (≈ 0.181 µg/mL) | 32 (≈ 11.6 µg/mL) | 32 (≈ 11.6 µg/mL) | 8 (≈ 2.9 µg/mL) | 16 (≈ 5.8 µg/mL) | 4 (≈ 1.45 µg/mL) | 8 (≈ 2.9 µg/mL)
CCc1ccc(-n2c(=O)oc3ccc(Cl)cc3c2=S)cc1 | 0.5 (≈ 0.159 µg/mL) | 0.5 (≈ 0.159 µg/mL) | 16 (≈ 5.08 µg/mL) | 16 (≈ 5.08 µg/mL) | 8 (≈ 2.54 µg/mL) | 8 (≈ 2.54 µg/mL) | 4 (≈ 1.27 µg/mL) | 4 (≈ 1.27 µg/mL)
CCc1ccc(-n2c(=O)oc3cc(Cl)ccc3c2=S)cc1 | 0.5 (≈ 0.159 µg/mL) | 0.5 (≈ 0.159 µg/mL) | 8 (≈ 2.54 µg/mL) | 8 (≈ 2.54 µg/mL) | 8 (≈ 2.54 µg/mL) | 8 (≈ 2.54 µg/mL) | 8 (≈ 2.54 µg/mL) | 8 (≈ 2.54 µg/mL)
CC(C)c1ccc(-n2c(=O)oc3ccc(Br)cc3c2=S)cc1 | 0.25 (≈ 0.0941 µg/mL) | 0.5 (≈ 0.188 µg/mL) | 4 (≈ 1.51 µg/mL) | 8 (≈ 3.01 µg/mL) | 32 (≈ 12 µg/mL) | 62.5 (≈ 23.5 µg/mL) | 4 (≈ 1.51 µg/mL) | 8 (≈ 3.01 µg/mL)
CC(C)c1ccc(-n2c(=O)oc3ccc(Cl)cc3c2=S)cc1 | 0.5 (≈ 0.166 µg/mL) | 1 (≈ 0.332 µg/mL) | 32 (≈ 10.6 µg/mL) | 125 (≈ 41.5 µg/mL) | 8 (≈ 2.65 µg/mL) | 16 (≈ 5.31 µg/mL) | 1 (≈ 0.332 µg/mL) | 2 (≈ 0.664 µg/mL)
CC(C)c1ccc(-n2c(=O)oc3cc(Cl)ccc3c2=S)cc1 | 0.5 (≈ 0.166 µg/mL) | 1 (≈ 0.332 µg/mL) | 8 (≈ 2.65 µg/mL) | 8 (≈ 2.65 µg/mL) | 8 (≈ 2.65 µg/mL) | 8 (≈ 2.65 µg/mL) | 4 (≈ 1.33 µg/mL) | 8 (≈ 2.65 µg/mL)
CC(C)c1ccc(-n2c(=O)oc3ccc(F)cc3c2=S)cc1 | 0.25 (≈ 0.0788 µg/mL) | 0.5 (≈ 0.158 µg/mL) | 0.5 (≈ 0.158 µg/mL) | 1 (≈ 0.315 µg/mL) | 2 (≈ 0.631 µg/mL) | 4 (≈ 1.26 µg/mL) | 4 (≈ 1.26 µg/mL) | 4 (≈ 1.26 µg/mL)
Cc1ccc2c(=S)n(-c3ccc(C(C)C)cc3)c(=O)oc2c1 | 0.25 (≈ 0.0779 µg/mL) | 0.5 (≈ 0.156 µg/mL) | 0.5 (≈ 0.156 µg/mL) | 1 (≈ 0.311 µg/mL) | 2 (≈ 0.623 µg/mL) | 4 (≈ 1.25 µg/mL) | 1 (≈ 0.311 µg/mL) | 2 (≈ 0.623 µg/mL)
CCC(C)c1ccc(-n2c(=O)oc3ccc(Br)cc3c2=S)cc1 (configuration not stated) | 0.25 (≈ 0.0976 µg/mL) | 0.5 (≈ 0.195 µg/mL) | 16 (≈ 6.24 µg/mL) | 32 (≈ 12.5 µg/mL) | 4 (≈ 1.56 µg/mL) | 8 (≈ 3.12 µg/mL) | 2 (≈ 0.781 µg/mL) | 4 (≈ 1.56 µg/mL)
CCC(C)c1ccc(-n2c(=O)oc3ccc(Cl)cc3c2=S)cc1 (configuration not stated) | 0.5 (≈ 0.173 µg/mL) | 1 (≈ 0.346 µg/mL) | 32 (≈ 11.1 µg/mL) | 32 (≈ 11.1 µg/mL) | 8 (≈ 2.77 µg/mL) | 8 (≈ 2.77 µg/mL) | 4 (≈ 1.38 µg/mL) | 8 (≈ 2.77 µg/mL)
CCC(C)c1ccc(-n2c(=O)oc3ccc(F)cc3c2=S)cc1 (configuration not stated) | 0.25 (≈ 0.0823 µg/mL) | 0.5 (≈ 0.165 µg/mL) | 1 (≈ 0.329 µg/mL) | 1 (≈ 0.329 µg/mL) | 4 (≈ 1.32 µg/mL) | 4 (≈ 1.32 µg/mL) | 2 (≈ 0.659 µg/mL) | 4 (≈ 1.32 µg/mL)
CCC(C)c1ccc(-n2c(=O)oc3cc(C)ccc3c2=S)cc1 (configuration not stated) | 0.25 (≈ 0.0814 µg/mL) | 0.5 (≈ 0.163 µg/mL) | 0.5 (≈ 0.163 µg/mL) | 0.5 (≈ 0.163 µg/mL) | 1 (≈ 0.325 µg/mL) | 2 (≈ 0.651 µg/mL) | 0.5 (≈ 0.163 µg/mL) | 1 (≈ 0.325 µg/mL)
CC(C)(C)c1ccc(-n2c(=O)oc3ccc(Cl)cc3c2=S)cc1 | 0.25 (≈ 0.0865 µg/mL) | 0.5 (≈ 0.173 µg/mL) | 1 (≈ 0.346 µg/mL) | 2 (≈ 0.692 µg/mL) | 8 (≈ 2.77 µg/mL) | 8 (≈ 2.77 µg/mL) | 4 (≈ 1.38 µg/mL) | 8 (≈ 2.77 µg/mL)
CC(C)(C)c1ccc(-n2c(=O)oc3ccc(F)cc3c2=S)cc1 | 0.25 (≈ 0.0823 µg/mL) | 0.5 (≈ 0.165 µg/mL) | 0.5 (≈ 0.165 µg/mL) | 1 (≈ 0.329 µg/mL) | 4 (≈ 1.32 µg/mL) | 8 (≈ 2.64 µg/mL) | 8 (≈ 2.64 µg/mL) | 8 (≈ 2.64 µg/mL)
Cc1ccc2c(=S)n(-c3ccc(C(C)(C)C)cc3)c(=O)oc2c1 | 0.25 (≈ 0.0814 µg/mL) | 0.5 (≈ 0.163 µg/mL) | 0.25 (≈ 0.0814 µg/mL) | 0.5 (≈ 0.163 µg/mL) | 2 (≈ 0.651 µg/mL) | 2 (≈ 0.651 µg/mL) | 1 (≈ 0.325 µg/mL) | 1 (≈ 0.325 µg/mL)
CCc1ccc(-n2c(=S)oc3ccc(Cl)cc3c2=S)cc1 | 0.5 (≈ 0.167 µg/mL) | 0.5 (≈ 0.167 µg/mL) | 8 (≈ 2.67 µg/mL) | 16 (≈ 5.34 µg/mL) | 8 (≈ 2.67 µg/mL) | 8 (≈ 2.67 µg/mL) | 4 (≈ 1.34 µg/mL) | 6 (≈ 2 µg/mL)
CCc1ccc(-n2c(=S)oc3cc(Cl)ccc3c2=S)cc1 | 0.5 (≈ 0.167 µg/mL) | 0.5 (≈ 0.167 µg/mL) | 4 (≈ 1.34 µg/mL) | 8 (≈ 2.67 µg/mL) | 8 (≈ 2.67 µg/mL) | 16 (≈ 5.34 µg/mL) | 8 (≈ 2.67 µg/mL) | 16 (≈ 5.34 µg/mL)
CC(C)c1ccc(-n2c(=S)oc3ccc(Br)cc3c2=S)cc1 | 0.5 (≈ 0.196 µg/mL) | 1 (≈ 0.392 µg/mL) | 8 (≈ 3.14 µg/mL) | 16 (≈ 6.28 µg/mL) | 32 (≈ 12.6 µg/mL) | 62.5 (≈ 24.5 µg/mL) | 4 (≈ 1.57 µg/mL) | 8 (≈ 3.14 µg/mL)
CC(C)c1ccc(-n2c(=S)oc3ccc(Cl)cc3c2=S)cc1 | 0.5 (≈ 0.174 µg/mL) | 1 (≈ 0.348 µg/mL) | 32 (≈ 11.1 µg/mL) | 125 (≈ 43.5 µg/mL) | 8 (≈ 2.78 µg/mL) | 16 (≈ 5.57 µg/mL) | 1 (≈ 0.348 µg/mL) | 2 (≈ 0.696 µg/mL)
